Measured values taken from ChEMBL document CHEMBL1127608, “Non-peptide fibrinogen receptor antagonists. 2. Optimization of a tyrosine template as a mimic for Arg-Gly-Asp” (J Med Chem, 1994).
Peptide text beside a SMILES is read from it.

Key:
[1] = biological target: T1, Integrin alpha-IIb/beta-3 (Homo sapiens, UniProt P05106+P08514); assay: Inhibition of platelet aggregation as the concentration necessary to inhibit the change in light.; format: functional
Summary of the method: (§1)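 Human gel-filtered platelets at 2 × 10^8/mL were mixed with 0.1 mg/mL human fibrinogen, 1 mM CaCl2 and compound, then aggregated with 10 µM ADP. Light transmittance was compared between control and treated samples.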
Target sequence in this assay (P05106 27-788 limits assumed): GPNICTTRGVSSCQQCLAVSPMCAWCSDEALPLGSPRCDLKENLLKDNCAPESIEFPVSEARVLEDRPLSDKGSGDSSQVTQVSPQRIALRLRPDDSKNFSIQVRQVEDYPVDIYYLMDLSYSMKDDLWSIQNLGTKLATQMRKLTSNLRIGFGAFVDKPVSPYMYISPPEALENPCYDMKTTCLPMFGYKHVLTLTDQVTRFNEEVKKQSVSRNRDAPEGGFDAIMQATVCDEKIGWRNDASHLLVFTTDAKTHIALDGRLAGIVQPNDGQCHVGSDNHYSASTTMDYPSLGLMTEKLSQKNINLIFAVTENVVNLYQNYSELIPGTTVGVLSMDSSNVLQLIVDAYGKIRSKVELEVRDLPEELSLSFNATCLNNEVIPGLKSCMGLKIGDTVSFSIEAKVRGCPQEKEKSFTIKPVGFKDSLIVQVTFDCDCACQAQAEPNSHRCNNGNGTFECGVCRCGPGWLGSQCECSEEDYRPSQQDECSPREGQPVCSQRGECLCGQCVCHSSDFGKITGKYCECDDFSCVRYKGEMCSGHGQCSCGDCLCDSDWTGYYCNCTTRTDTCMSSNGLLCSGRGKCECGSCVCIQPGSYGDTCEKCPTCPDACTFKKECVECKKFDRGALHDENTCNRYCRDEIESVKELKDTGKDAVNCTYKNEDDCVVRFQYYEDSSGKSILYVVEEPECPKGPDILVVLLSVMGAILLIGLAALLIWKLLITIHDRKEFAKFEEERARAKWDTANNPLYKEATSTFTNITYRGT
Target sequence in this assay (P08514 32-887 limits assumed): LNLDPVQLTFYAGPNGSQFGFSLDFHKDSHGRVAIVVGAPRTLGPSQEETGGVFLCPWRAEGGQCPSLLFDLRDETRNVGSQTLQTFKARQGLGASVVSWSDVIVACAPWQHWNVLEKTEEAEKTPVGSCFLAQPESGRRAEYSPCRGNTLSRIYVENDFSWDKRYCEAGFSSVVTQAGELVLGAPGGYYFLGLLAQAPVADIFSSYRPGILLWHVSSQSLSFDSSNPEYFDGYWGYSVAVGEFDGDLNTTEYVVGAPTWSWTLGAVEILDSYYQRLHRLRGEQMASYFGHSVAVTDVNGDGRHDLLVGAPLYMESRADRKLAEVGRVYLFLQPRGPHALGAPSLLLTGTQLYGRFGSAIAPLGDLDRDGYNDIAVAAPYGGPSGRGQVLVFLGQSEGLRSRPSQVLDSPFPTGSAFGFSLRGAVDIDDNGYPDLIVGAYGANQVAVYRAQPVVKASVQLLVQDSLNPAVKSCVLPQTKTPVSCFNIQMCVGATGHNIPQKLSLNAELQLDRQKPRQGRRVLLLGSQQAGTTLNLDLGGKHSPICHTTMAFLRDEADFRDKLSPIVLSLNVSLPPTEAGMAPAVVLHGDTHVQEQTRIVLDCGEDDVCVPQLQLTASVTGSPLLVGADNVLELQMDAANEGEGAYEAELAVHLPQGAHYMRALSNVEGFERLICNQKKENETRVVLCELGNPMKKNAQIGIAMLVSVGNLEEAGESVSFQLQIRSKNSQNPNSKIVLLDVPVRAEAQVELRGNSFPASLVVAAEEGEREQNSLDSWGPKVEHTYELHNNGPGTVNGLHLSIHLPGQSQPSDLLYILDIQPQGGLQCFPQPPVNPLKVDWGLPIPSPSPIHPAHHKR
Target sequence in this assay (P08514 891-1039 limits assumed): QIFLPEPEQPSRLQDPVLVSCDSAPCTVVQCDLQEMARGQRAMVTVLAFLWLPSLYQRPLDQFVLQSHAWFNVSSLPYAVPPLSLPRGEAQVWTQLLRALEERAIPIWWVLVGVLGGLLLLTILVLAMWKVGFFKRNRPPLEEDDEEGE

[2] = biological target: T2, Integrin alpha-V/beta-3 (Homo sapiens, UniProt P05106+P06756); assay: Inhibition of human umbilical vein endothelial cell adhesion to fibrinogen; format: functional, cell-based
[3] = biological target: Integrin alpha-5/beta-1 (Homo sapiens, UniProt P05556+P08648); assay: (§2) Inhibition of human umbilical vein endothelial cell adhesion to fibronectin; format: functional, cell-based
[4] = biological target: T2, Integrin alpha-V/beta-3; assay: Inhibition of human umbilical vein endothelial cell adhesion to vitronectin; format: functional, cell-based
[5] = as §2; format: functional, cell-based
[6] = biological target: T1, Integrin alpha-IIb/beta-3; assay: Inhibition of platelet aggregation by change in light transmittance at 300 uM; format: functional; summary of the method: as §1

T2 sequence (P05106 27-788 limits assumed): as the sequence (P05106 27-788 limits assumed) above
T2 sequence (P06756 31-889 limits assumed): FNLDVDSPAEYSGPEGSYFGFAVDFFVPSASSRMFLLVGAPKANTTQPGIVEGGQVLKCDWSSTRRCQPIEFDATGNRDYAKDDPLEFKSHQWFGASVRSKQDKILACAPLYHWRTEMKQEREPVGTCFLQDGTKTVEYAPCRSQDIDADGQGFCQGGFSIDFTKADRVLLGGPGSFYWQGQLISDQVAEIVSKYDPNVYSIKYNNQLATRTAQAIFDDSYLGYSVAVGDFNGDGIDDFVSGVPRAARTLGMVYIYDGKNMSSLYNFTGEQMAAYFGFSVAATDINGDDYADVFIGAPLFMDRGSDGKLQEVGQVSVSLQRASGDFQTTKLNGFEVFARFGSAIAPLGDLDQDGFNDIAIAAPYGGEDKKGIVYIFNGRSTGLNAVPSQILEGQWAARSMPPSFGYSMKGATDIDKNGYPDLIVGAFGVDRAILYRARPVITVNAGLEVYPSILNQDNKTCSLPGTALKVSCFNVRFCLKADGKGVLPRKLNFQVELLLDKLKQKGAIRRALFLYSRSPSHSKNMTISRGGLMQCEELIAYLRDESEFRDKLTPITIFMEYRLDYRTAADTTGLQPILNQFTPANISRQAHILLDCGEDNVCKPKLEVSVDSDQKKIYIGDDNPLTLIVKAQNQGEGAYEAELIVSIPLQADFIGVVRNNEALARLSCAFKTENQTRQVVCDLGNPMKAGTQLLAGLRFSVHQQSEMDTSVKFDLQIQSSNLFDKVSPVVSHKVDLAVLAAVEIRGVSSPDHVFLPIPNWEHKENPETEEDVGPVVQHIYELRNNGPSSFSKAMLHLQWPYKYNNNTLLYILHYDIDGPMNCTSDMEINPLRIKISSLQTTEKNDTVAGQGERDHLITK
T2 sequence (P06756 891-1048 limits assumed): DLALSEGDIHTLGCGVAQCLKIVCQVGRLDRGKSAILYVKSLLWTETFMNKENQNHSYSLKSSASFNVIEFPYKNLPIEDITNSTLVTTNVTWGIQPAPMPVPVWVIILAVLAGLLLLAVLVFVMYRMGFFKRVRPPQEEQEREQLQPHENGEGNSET
Integrin alpha-5/beta-1, sequence (P05556 21-798 limits assumed): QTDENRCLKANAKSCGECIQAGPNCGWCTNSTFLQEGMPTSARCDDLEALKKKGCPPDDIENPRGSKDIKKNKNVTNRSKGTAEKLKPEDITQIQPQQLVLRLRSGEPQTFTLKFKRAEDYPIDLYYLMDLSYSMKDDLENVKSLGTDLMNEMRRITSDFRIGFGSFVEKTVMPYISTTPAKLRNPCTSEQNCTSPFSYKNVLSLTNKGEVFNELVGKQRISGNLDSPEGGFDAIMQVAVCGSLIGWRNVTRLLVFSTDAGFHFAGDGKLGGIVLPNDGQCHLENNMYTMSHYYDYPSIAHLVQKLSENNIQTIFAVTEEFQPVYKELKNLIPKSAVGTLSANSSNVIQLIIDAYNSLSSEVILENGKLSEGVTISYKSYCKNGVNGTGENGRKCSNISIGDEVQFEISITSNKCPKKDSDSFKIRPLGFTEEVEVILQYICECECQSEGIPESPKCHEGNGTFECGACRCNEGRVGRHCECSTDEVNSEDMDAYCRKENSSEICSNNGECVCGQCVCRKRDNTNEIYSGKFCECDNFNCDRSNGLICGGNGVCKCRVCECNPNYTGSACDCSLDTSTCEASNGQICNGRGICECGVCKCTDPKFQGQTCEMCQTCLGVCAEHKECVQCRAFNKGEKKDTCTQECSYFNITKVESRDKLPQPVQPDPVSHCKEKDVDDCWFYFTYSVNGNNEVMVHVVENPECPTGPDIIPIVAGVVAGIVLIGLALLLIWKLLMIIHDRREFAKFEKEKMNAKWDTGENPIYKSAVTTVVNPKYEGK
Integrin alpha-5/beta-1, sequence (P08648 42-894 limits assumed): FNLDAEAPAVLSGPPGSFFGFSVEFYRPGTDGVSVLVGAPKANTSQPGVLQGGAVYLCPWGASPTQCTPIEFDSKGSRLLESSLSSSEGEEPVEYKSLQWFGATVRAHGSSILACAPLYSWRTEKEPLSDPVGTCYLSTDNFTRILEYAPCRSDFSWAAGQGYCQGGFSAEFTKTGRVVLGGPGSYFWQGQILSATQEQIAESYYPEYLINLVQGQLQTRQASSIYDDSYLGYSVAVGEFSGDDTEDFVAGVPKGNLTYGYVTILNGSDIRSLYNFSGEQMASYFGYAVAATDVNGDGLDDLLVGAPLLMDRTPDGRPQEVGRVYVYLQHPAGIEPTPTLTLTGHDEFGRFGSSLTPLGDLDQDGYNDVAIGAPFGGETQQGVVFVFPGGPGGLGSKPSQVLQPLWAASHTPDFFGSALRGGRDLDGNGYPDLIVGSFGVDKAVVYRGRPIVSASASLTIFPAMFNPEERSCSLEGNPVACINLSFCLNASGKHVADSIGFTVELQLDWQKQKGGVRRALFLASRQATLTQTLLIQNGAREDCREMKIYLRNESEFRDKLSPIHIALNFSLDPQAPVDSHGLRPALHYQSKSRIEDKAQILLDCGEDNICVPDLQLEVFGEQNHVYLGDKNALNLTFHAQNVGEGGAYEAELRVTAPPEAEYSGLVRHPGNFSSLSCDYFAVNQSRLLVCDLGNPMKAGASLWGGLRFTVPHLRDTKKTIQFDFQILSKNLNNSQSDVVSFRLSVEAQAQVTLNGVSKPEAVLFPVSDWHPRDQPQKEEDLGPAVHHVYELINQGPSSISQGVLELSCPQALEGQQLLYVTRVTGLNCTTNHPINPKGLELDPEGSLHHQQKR
Integrin alpha-5/beta-1, sequence (P08648 895-1049 limits assumed): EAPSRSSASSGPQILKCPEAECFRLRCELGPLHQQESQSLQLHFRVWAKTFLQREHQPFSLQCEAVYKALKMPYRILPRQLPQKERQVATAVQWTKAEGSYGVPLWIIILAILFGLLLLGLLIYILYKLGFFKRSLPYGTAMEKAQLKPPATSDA

| IC50 [1] | IC50 [2] | IC50 [4] | Compound | other results |
| --- | --- | --- | --- | --- |
| 8 µM |  |  | NCCCCCCOc1ccc(C[C@H](NC(=O)CCc2ccccc2)C(=O)O)cc1 |  |
| 0.78 µM | 330 µM | 150 µM | CCCCS(=O)(=O)N[C@@H](Cc1ccc(OCCCCCCN)cc1)C(=O)O | IC50 [3]: > 500 µM |
|  |  | 62 µM | CCCCS(=O)(=O)N[C@@H](Cc1ccc(OCCCCC2CCNCC2)cc1)C(=O)O [TIROFIBAN] |  |

The next lines start with the molecule.

| Compound | IC50 [1] | IC50 [2] | IC50 [4] | other results |
| --- | --- | --- | --- | --- |
| NCCCCCCOc1ccc(C[C@H](NC(=O)OCc2ccccc2)C(=O)O)cc1 | 26 µM |  |  |  |
| CCCCCC(=O)N[C@@H](Cc1ccc(OCCCCC2CCNCC2)cc1)C(=O)O | 0.035 µM |  |  |  |
| NC(N)=NCCC[C@H](N)C(=O)NCC(=O)N[C@@H](CC(=O)O)C(=O)N[C@@H](Cc1c[nH]c2ccccc12)C(=O)O (H-RGDW-OH) |  | 34 µM | 14 µM | IC50 [3]: 27 µM |
| O=C(N[C@@H](Cc1ccc(OCCCCC2CCNCC2)cc1)C(=O)O)OCc1ccccc1 | 0.26 µM | 158 µM | 56 µM | IC50 [5]: 300 µM |
| NCCCCCCCOc1ccc(C[C@H](NC(=O)OCc2ccccc2)C(=O)O)cc1 |  | 315 µM | 147 µM | IC50 [3]: > 450 µM |
| NCCCCCCOc1ccc(CCC(=O)O)cc1 |  |  |  | inhibition [6]: 12% |
| CC(C)(C)NCC(O)COc1ccc(C[C@H](NC(=O)OCc2ccccc2)C(=O)O)cc1 (stereo partly drawn) |  | > 300 µM | > 300 µM | IC50 [5]: > 300 µM |
| O=C(O)[C@H](Cc1ccc(OCCCCC2CCNCC2)cc1)NS(=O)(=O)Cc1ccccc1 | 0.018 µM |  |  |  |
